Bioassay records (PubChem)
Compounds with a hit are over-represented: about 1.8% of the library has one in this group of screens.
HKDC1 inhibitor = HKDC1 hexokinase inhibitors, primary screen, biochemical, fluorescence, uHTS; Q2TB90; recombinant HKDC1, G6PDH/diaphorase resazurin coupled fluorescence; inhibition, % at 20 µM; 340,000 compounds, 0.16% hits; AID 493160, 2011;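 active = inhibition above about 35% when tested at 20 µM, limit read from the data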;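 note: plate controls were DMSO wells with enzyme for no effect and DMSO wells lacking enzyme for full effect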
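Assay system: recombinant HKDC1 hexokinase; detection: coupled resazurin fluorescence, excitation 525 nm, emission 613 nm; benchmarks: DMSO-plus-enzyme-mix negative control, buffer-substituted positive control; compound dosing: single 20 µM dose; schedule: 90 min at room temperature in dark; also added: glucose plus 1 mM ATP as hexokinase substrates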
STEP inh = STEP phosphatase inhibitors, primary screen, biochemical, fluorescence intensity, uHTS | Tyrosine-protein phosphatase non-receptor type 5 (Homo sapiens), P54829 | recombinant STEP, OMFP fluorogenic substrate | inhibition, % at 20 µM | 360,000 compounds, 0.25% hits;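 active = inhibition at 20 µM, scaled per plate between control wells, above about 37%, limit read from the data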;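 note: 0% = DMSO with enzyme and substrate and 100% = substrate only without enzyme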
Target sequence (P54829 whole entry, looked up): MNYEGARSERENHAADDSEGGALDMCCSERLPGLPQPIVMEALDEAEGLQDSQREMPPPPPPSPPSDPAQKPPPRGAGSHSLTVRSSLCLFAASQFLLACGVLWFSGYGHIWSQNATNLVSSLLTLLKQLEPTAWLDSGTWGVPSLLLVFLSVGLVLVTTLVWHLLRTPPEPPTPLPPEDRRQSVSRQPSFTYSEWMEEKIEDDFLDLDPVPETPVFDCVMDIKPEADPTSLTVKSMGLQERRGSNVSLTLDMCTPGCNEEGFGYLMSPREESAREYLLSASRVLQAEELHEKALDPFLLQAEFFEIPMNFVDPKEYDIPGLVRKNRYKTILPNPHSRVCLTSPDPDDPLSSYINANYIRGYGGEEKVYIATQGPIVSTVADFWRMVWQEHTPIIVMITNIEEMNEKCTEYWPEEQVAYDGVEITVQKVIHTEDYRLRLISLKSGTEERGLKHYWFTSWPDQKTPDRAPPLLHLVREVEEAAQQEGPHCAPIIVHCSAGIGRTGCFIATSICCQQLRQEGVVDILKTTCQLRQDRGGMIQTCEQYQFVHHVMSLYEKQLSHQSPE
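Test system: STEP tyrosine phosphatase / Reagent: OMFP at 25 µM / Doses: 20 µM, 1% DMSO / Read-out: percent inhibition scaled to no-enzyme and uninhibited-enzyme controls, plate-pattern corrected / Detection: FITC-channel fluorescence of OMFP product / Medium: Bis-Tris buffer pH 6.0, 2.5 mM DTT, 0.005% Tween 20 / Schedule: 20 min at room temperature, dark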
DNMT1 inh = human DNMT1 methyltransferase inhibitors, primary screen, biochemical, molecular beacon, fluorescence, HinP1I cleavage, uHTS; DNA (cytosine-5)-methyltransferase 1 (Homo sapiens), P26358; inhibition (reported as % activation of signal), % at 10 µM; 360,000 compounds, 0.83% hits; in the data active = inhibition above about 50%
LMPTP inh = LMPTP phosphatase inhibitors, primary screen, biochemical, fluorescence intensity, uHTS | AID 651560, 2012 | 360,000 compounds, 0.22% hits | recombinant LMPTP-A, OMFP fluorogenic substrate | Low molecular weight phosphotyrosine protein phosphatase (Homo sapiens), P24666 | inhibition, % at 20 µM;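 active = compounds that cut the enzyme signal by at least half of the control window in the single-dose screen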;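 note: plate controls were DMSO wells with enzyme plus substrate for no effect and substrate without enzyme for full effect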
Target sequence (P24666 whole entry, looked up): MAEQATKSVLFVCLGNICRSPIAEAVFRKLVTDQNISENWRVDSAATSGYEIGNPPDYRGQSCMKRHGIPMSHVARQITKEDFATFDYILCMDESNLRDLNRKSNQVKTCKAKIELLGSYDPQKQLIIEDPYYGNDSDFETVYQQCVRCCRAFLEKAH
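Test system: LMPTP-A, protein tyrosine phosphatase of low molecular weight; Input: 0.625 nM enzyme; Incubation: 50 min dark incubation at room temperature; Signal: endpoint fluorescence intensity from OMFP dephosphorylation; Read-out basis: % inhibition versus control wells.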
SUMO1 PPI mod = modulators of SUMO1 protein-protein interactions, primary screen, biochemical, uHTS; Small ubiquitin-related modifier 1 (Homo sapiens), P63165; SUMO1 binding to a labelled peptide, TR-FRET, 1 h; inhibition, % at 20 µM; 360,000 compounds, 0.33% hits; AID 602429, 2012; in the data active = inhibition above about 37%
Scp1 inh = Scp-1 phosphatase inhibitors, primary screen, biochemical, colorimetric, uHTS | Carboxy-terminal domain RNA polymerase II polypeptide A small phosphatase 1 (Homo … | Recombinant Scp1, phosphopeptide, malachite green phosphate absorbance | inhibition, % at 20 µM | 340,000 compounds, 0.88% hits;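 active = inhibition above about 50% at 20 µM, limit read from the data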;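 note: plate controls were DMSO wells with enzyme for no effect and wells lacking enzyme for full effect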
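Times: enzyme reaction 45 min at room temperature, colour 5 min, stabilisation 30 min. Material: SCP-1 catalytic fragment, aa 76-261. Medium: Acidic Tris acetate buffer with magnesium and detergent. Signal: colorimetric free-phosphate detection, absorbance 630 nm. Read-out basis: % inhibition of SCP-1 phosphate liberation. Reagent: Phosphorylated 17-residue peptide substrate.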
Scp-1 conf = Scp-1 phosphatase inhibitors, retest, confirmation, biochemical, colorimetric, single concentration; recombinant SCP-1 catalytic domain, phosphate release, malachite green absorbance; 2,500 compounds, 61% hits; inhibition, % at 20 µM; shares compounds with Scp1 inh;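 note: plate controls were DMSO with enzyme for no effect and buffer wells lacking enzyme for full effect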
Scp-1 MG ctr = colorimetric readout interference by compounds, confirmation, artefact control for Scp-1 inhibitor project, biochemical, single concentration; shares compounds with Scp1 inh; Colorimetric interference counterscreen, malachite green absorbance 630 nm; 2,500 tested, under 10 active; apparent inhibition (interference), % at 20 µM;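 note: compounds added after enzyme reaction finished so only phosphate colour detection is probed; plate controls were DMSO wells with completed Scp-1 reaction for no effect and substrate wells lacking enzyme for full effect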
Scp1 DSF = Scp-1 binding by thermal shift, confirmation, orthogonal assay for Scp-1 inhibitor project, biophysical, differential scanning fluorimetry; shares compounds with Scp1 inh; Recombinant SCP1, Sypro Orange thermal shift Tm; thermal shift relative to vanadate control, % at 40 µM; 1,500 compounds, 25% hits; AID 540329, 2011;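 active = substances whose mean melting-temperature shift, as a percentage of the reference inhibitor's shift, reaches about 5.3%, limit read from the data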;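 note: 0% = Tm of DMSO wells and 100% = Tm with sodium orthovanadate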
The depositor's hits bear a star.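 Rule for the calls, unless noted: active = inhibition of at least 30% at 20 µM; inactive = the rest.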

CCCCn1c2c(c(=N)c3c1CCC3)CCC2 was read as HKDC1 inhibitor -5, STEP inh -3, DNMT1 inh 1, LMPTP inh 0, SUMO1 PPI mod 5, Scp1 inh 94*, Scp-1 conf -11 and Scp-1 MG ctr -15.
`O=C(Cc1n[nH]c(=O)c2ccccc12)OCC(=O)c1ccc(F)cc1` gave HKDC1 inhibitor 3, STEP inh 1, DNMT1 inh 0, LMPTP inh 0, SUMO1 PPI mod 6 and Scp1 inh -6.
`Cc1nn(CC(=O)NCc2cccs2)c(=O)c2nn(-c3ccccc3)c(C)c12` gave HKDC1 inhibitor 5, STEP inh -2, DNMT1 inh -3, LMPTP inh -2, SUMO1 PPI mod -2, Scp1 inh 51*, Scp-1 conf -18 and Scp-1 MG ctr -18.
`COCCOC(=O)c1cc(C(=O)c2cc(Cl)ccc2O)coc1=N` gave HKDC1 inhibitor -6, STEP inh 0, DNMT1 inh -3, LMPTP inh -1, SUMO1 PPI mod 1, Scp1 inh 55*, Scp-1 conf -11 and Scp-1 MG ctr -16.
O=C(O)c1cccc(Cn2c(Cl)c(/C=N/NC(=O)c3ccccc3)sc2=O)c1 was read as HKDC1 inhibitor 0, STEP inh 3, DNMT1 inh -1, LMPTP inh -1, SUMO1 PPI mod -6 and Scp1 inh -9.
O=CNc1ccccc1 was read as HKDC1 inhibitor -6, STEP inh 0, DNMT1 inh -1, LMPTP inh 0, SUMO1 PPI mod 6 and Scp1 inh -6.
Screening CN(CCOc1ccccc1)C(=O)c1cc(S(=O)(=O)N2CCOCC2)c(Cl)cc1Cl returned STEP inh -1, DNMT1 inh -1, LMPTP inh 2 and SUMO1 PPI mod -1.
COc1ccc(S(=O)(=O)N2CCCC(C(=O)NC3CC3)C2)cc1Cl (centres undefined) was read as HKDC1 inhibitor -4, STEP inh -2, DNMT1 inh 2, LMPTP inh 0, SUMO1 PPI mod -1 and Scp1 inh 9.
CCCCCn1c(N)c(-c2nc3ccccc3s2)c2c([N+](=O)[O-])nn(CC)c(=O)c21 was read as HKDC1 inhibitor 7, STEP inh 3, DNMT1 inh -3, LMPTP inh 4, SUMO1 PPI mod 11 and Scp1 inh -5.
O=C(CCCCCCCC(=O)NNC(=O)Nc1ccccc1)NNC(=O)Nc1ccccc1 was read as HKDC1 inhibitor -10, STEP inh 6, DNMT1 inh 0, LMPTP inh 16, SUMO1 PPI mod 0, Scp1 inh 73*, Scp-1 conf 65*, Scp-1 MG ctr -16 and Scp1 DSF -15.
COc1cccc(-c2nnc3sc(-c4ccccc4)nn23)c1 was read as HKDC1 inhibitor 1, STEP inh 1, DNMT1 inh -3, LMPTP inh 0, SUMO1 PPI mod -18 and Scp1 inh -11.
Screening COc1cccc(C(=O)Nc2ccccc2C(=O)N2CCCC2)c1 returned HKDC1 inhibitor 2, STEP inh 3, DNMT1 inh -3, LMPTP inh 0, SUMO1 PPI mod -1 and Scp1 inh -7.
COCC(C)n1c(C)cc(C(=O)COC(=O)c2c(NC(C)=O)sc(C)c2C)c1C (centres undefined) was read as HKDC1 inhibitor 4, STEP inh 35, DNMT1 inh 29, LMPTP inh 33, SUMO1 PPI mod 7, Scp1 inh 80*, Scp-1 conf 42*, Scp-1 MG ctr -4 and Scp1 DSF -9.
Screening O=C(NCc1ccco1)C1CCCN(S(=O)(=O)c2ccc(-n3cnnn3)cc2)C1 (centres undefined) returned HKDC1 inhibitor 0, STEP inh 0, DNMT1 inh -1, LMPTP inh 1, SUMO1 PPI mod 14, Scp1 inh 76*, Scp-1 conf 69*, Scp-1 MG ctr -7 and Scp1 DSF 3.
Screening O=C(O)CN1C(=O)/C(=C\c2ccc(OC(=O)c3ccco3)cc2)SC1=S returned HKDC1 inhibitor 3, STEP inh 15, DNMT1 inh 0, LMPTP inh 2, SUMO1 PPI mod -26 and Scp1 inh 6.
CC1(C)OC(=O)C(=Cc2ccc(-c3ccc(S(N)(=O)=O)cc3)o2)C(=O)O1 was read as HKDC1 inhibitor 2, STEP inh 4, DNMT1 inh 5, LMPTP inh 0, SUMO1 PPI mod 0 and Scp1 inh -1.
`O=C(Nc1ccccc1N1CCOCC1)c1cccc2ccccc12` gave STEP inh -3, DNMT1 inh -3, LMPTP inh -1 and SUMO1 PPI mod 1.
Screening O=C(CCCCCn1c(SCc2ccncc2)nc2ccccc2c1=O)NCc1ccco1 returned HKDC1 inhibitor 14, STEP inh 2, DNMT1 inh 19, LMPTP inh 22, SUMO1 PPI mod 10, Scp1 inh 56*, Scp-1 conf 32*, Scp-1 MG ctr -10 and Scp1 DSF -13.
CCOC(=O)C1(C)CCCN(C(=O)C(c2ccccc2)c2ccccc2)C1 (centres undefined) was read as STEP inh -2, DNMT1 inh -4, LMPTP inh 0 and SUMO1 PPI mod -2.
`CC(=O)Oc1ccc(-c2csc(Nc3ccc(S(N)(=O)=O)cc3)n2)cc1` gave HKDC1 inhibitor -8, STEP inh -2, DNMT1 inh -5, LMPTP inh 1, SUMO1 PPI mod 0 and Scp1 inh -12.
